This data set is described as follows: Toxicity liver stage against HepG2, at 10uM. The data set is classed as cell-based. Further details: test concentration 10 uM, cell line HepG2-A16-CD81EGFP. The following applies: human, HepG2-A16-CD81EGFP cells; read-out: INHIBITION
The method in brief: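 Uninfected HepG2-A16-CD81EGFP cells, 3 × 10^3 per well, 1536-well, plated on prespotted compound at 10 μM final, parasite-free screening media added to match infected plates; puromycin 10 μM positive, DMSO 0.5% negative; run in parallel with 48 h PbLuc assay at 37 °C, 5% CO2; viability by CellTiter-Glo luminescence, normalized to controls.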
Regarding `Cn1cccc1C(=O)N[C@H]1CN(Cc2ccoc2)[C@@H]2CCCO[C@H]12`, the cytotoxicity at 10 µM is -88.7%. Under `CC(CNC(=O)N1CCN(c2cnccn2)CC1)Cc1cccs1` (stereo unspecified) stands 1.7%.

For the compound `NC(=O)c1ccc(N2CCCCC2)c(NC(=O)c2ccc(F)cc2Cl)c1`, the cytotoxicity at 10 µM was -4.2%.

Take `CO[C@H]1CN(S(=O)(=O)c2ccccc2F)C[C@@]12CCCO2`: the cytotoxicity at 10 µM is -3.08%. The result for `COc1ccc(C2Nc3cc(Cl)ccc3C3=NCCN32)cc1O` (stereo unspecified) reads -31.1%; that for `CC(=O)c1cccc(OCCCC(=O)N(C)Cc2cccc(O)c2)c1`, -4.58%. The result for `CN(Cc1cc2cc(F)ccc2[nH]1)C(=O)C1CC(=O)N(C2CCCC2)C1` (stereo unspecified) reads -3.26%. Under `Cc1nn(-c2ccccc2)c(C)c1CNC1CCc2ncnn2C1` (stereo unspecified) stands 2.87%; under `Cc1nc(C)n(CC2CN(Cc3cccc4c3OCCO4)CCO2)n1` (stereo unspecified), -1.99%; under `Cc1cc2cc(NC(=O)Cn3ncc(N4CCCC4)cc3=O)ccc2o1`, -0.273%. As to `CC(C)CN1CCN(S(=O)(=O)c2cn(C)cn2)Cc2cccnc21`, the cytotoxicity at 10 µM is -144%. The result for `CC(C)N1CCOC(c2ccnc(N(C)C)n2)C1` (stereo unspecified) reads -0.104%.

As for `Cc1cnn(CCNCc2csc(-c3ccc(F)cc3)n2)c1`, the cytotoxicity at 10 µM is -8.54%.

As for `CCC(Nc1nnnn1-c1ccccc1)C(=O)NC1CCSCC1` (stereo unspecified), the cytotoxicity at 10 µM is -16%. The result for `O=C(NCc1cc2ccccc2s1)c1cc(CN2CCCC(O)C2)on1` (stereo unspecified) reads -40%; that for `Cc1cc(Cl)ccc1-n1ncc(C(=O)NCC2COC(C)(C)O2)c1N` (stereo unspecified), -2.25%. `Cc1nn(C)c(C)c1C1CCCN1Cc1ccc(C(N)=O)cc1` (stereo unspecified): the cytotoxicity at 10 µM is -1.01%. Take `O=C(c1csnn1)N1CCc2[nH]nc(COc3cccc(Cl)c3)c2C1`: the cytotoxicity at 10 µM is -60%.

Turning to `Cc1cc(S(=O)(=O)NCC(O)c2sccc2C)ccc1F` (stereo unspecified), the cytotoxicity at 10 µM was -1.81%. `CC(C)CNC(=O)[C@H]1C[C@H]2CN(C(=O)NCC3CCCCC3)C[C@@H]1O2`: the cytotoxicity at 10 µM was -4.81%.

Turning to `CCn1nc2c(cc1=O)CN(CC(=O)Nc1cc(C)no1)CC2`, the cytotoxicity at 10 µM is -5.22%. With `c1nc(N2CCOC(Cn3cncn3)C2)c2cc[nH]c2n1` (stereo unspecified), the cytotoxicity at 10 µM was -7.97%. Under `COCCc1noc(CNC(C)(CO)C2CCCCC2)n1` (stereo unspecified) stands 7.88%; under `CCCNC(=O)C1CCN(CC(O)c2ccccc2C(F)(F)F)CC1` (stereo unspecified), 3.21%; under `CCS(=O)(=O)N1CCC2(CN(Cc3ccc(C)o3)C2)C1`, -109%. The result for `O=S(=O)(c1ccc(C(F)(F)F)cc1)N1CCC(OCc2ccccn2)C1` (stereo unspecified) reads 1.22%. The result for `O=C1CC2(CCCCN2C(=O)c2cccs2)CN1CC1CC1` (stereo unspecified) reads 2.67%; that for `CC(=O)c1c(F)cccc1N1CCC(CS(N)(=O)=O)CC1`, -7.79%; that for `Cc1nc(CCNC(=O)NC(C)c2ccc3c(c2)OCCO3)cs1` (stereo unspecified), -1.18%.

For the compound `COc1ccc(Cl)cc1S(=O)(=O)N1C[C@H]2CC[C@@H](C1)N(C)C2=O`, the cytotoxicity at 10 µM amounted to 3.98%. The result for `Cc1nc(CNCC2CN(C3CC3)CCO2)cs1` (stereo unspecified) reads -10.1%; that for `COCC(=O)NC[C@]12COC[C@H]1CN(Cc1ccc3c(c1)OCO3)C2`, -112%; that for `O=C(NCCc1nncn1C1CC1)c1cc2ccccn2c1`, -1.87%. Take `CNC(=O)c1cn2cc(-c3ccccc3Cl)n(CC3CC3)c(=O)c2n1`: the cytotoxicity at 10 µM amounted to 0.562%. Under `Cc1nn(C)c(N2CCOCC2)c1CNC(C)c1ccccn1` (stereo unspecified) stands -10.7%; under `CC(C)=CCS(=O)(=O)Cc1nc(C(C)C)no1`, 10.8%; under `Cc1cnc(C(=O)N(C)[C@@H]2CCC[C@@H](Oc3ccccc3)[C@@H]2O)cn1`, -15.3%. On to `CC(C)C(O)C1(CNC(=O)Nc2ccc(CN3CCOC3=O)cc2)CC1` (stereo unspecified), for which the cytotoxicity at 10 µM is -5.09%. In the case of `O=C(NCc1ccco1)N1CCCCC1c1nc(-c2ccncc2)no1` (stereo unspecified), the cytotoxicity at 10 µM is -7.92%. Consider `O=S(=O)(C1CC1)N1CCOCC2(CCN(c3ccccn3)C2)C1` (stereo unspecified), for which the cytotoxicity at 10 µM was found to be 12.9%. As to `OC1(CNCCc2csc(-c3cccnc3)n2)CCNC1` (stereo unspecified), the cytotoxicity at 10 µM was 2.76%. Under `Cn1cc(CN2C[C@H]3CCC[C@@]3(COCC3CC3)C2)cn1` stands -97.8%; under `O=C1CCC(CCC(=O)N2CCC2c2cccs2)=NN1` (stereo unspecified), 6.13%; under `Cc1nc2ccccc2n1Cc1cc(C(=O)N2C[C@@H](C)O[C@@H](C)C2)no1`, 25.7%. Take `O=C(NC1(c2nnn(CCO)n2)CCCC1)c1ccccc1`: the cytotoxicity at 10 µM came out at 14.8%. The result for `Cn1c(Cn2ccnc2)nnc1C1CCCN(Cc2ccncc2)C1` (stereo unspecified) reads 12.1%; that for `COC(=O)CCN1CCCC1c1cccc2c1OCCO2` (stereo unspecified), 17.7%.

`O=C(c1c[nH]nn1)N1CCCC1C1CCCCC1` (stereo unspecified): the cytotoxicity at 10 µM is 3.81%.

On to `CCN1CCOCC2(CCCN(c3nncs3)C2)C1` (stereo unspecified), for which the cytotoxicity at 10 µM stood at 8.28%.

On to `Cc1nc(-c2ccccc2C(=O)O)cc(C2CCN(C(C)C)C2)n1` (stereo unspecified), for which the cytotoxicity at 10 µM was -13.1%. Under `O=C(NCc1cnc2n1CCN(Cc1nccs1)C2)c1ccno1` stands -104%; under `CCOc1ccc(C(=O)N2Cc3cnc(CC)nc3C2)o1`, 3.34%; under `CN(Cc1nnc(C2CC2)n1C)C1CCN(CCc2ccncc2)C1` (stereo unspecified), -4.56%. Under `CCCN1CCC(CC(=O)N2CC(C)(C)[C@@](C)(O)C2)CC1` stands 2.65%. Under `CCOC(=O)CNC(=O)NCc1cccn1Cc1ccccc1F` stands -2.24%; under `CC(=O)N1CCN(C(=O)C(C)n2cncn2)CC1` (stereo unspecified), 1.64%; under `Cc1cccc(OCC(=O)N(Cc2ccncc2)C2CC2)c1`, -40.4%.

On to `COCCc1noc(-c2ccc(N[C@H]3CCCCNC3=O)nc2)n1`, for which the cytotoxicity at 10 µM came to 6.9%.

`Cc1ccoc1C(=O)N1CCOC2(CCCC2)C1`: the cytotoxicity at 10 µM was -4.55%.

`O=C(C1CC=CC1)N1CC[C@H]2[C@@H]1CCC(=O)N2c1ccccc1`: the cytotoxicity at 10 µM was found to be 8.88%. The result for `OCC1(O)CCCN(Cc2ccccc2OCCc2ccccc2)CC1` (stereo unspecified) reads -45.4%; that for `CSCC[C@H](NC(=O)N1CCC(Cc2ccccc2)CC1)C(=O)O`, -1.55%. For `CC(C)c1ccc(OCCC(=O)N2CCCN(C(N)=O)CC2)cc1`, the cytotoxicity at 10 µM was -15.5%. On to `CCOCCNC(=O)Cc1cccc(I)c1`, for which the cytotoxicity at 10 µM was determined as 9.62%. On to `CC(=O)N1CCOC(c2cncc(CCC(N)=O)n2)C1` (stereo unspecified), for which the cytotoxicity at 10 µM was -2.74%. For the compound `COc1cc2c(cc1OC)C(=O)C(Sc1nncn1C)C2` (stereo unspecified), the cytotoxicity at 10 µM is -5.65%. The result for `Cc1csc(N2CCCN(C(=O)c3occc3C)CC2)n1` reads -13.8%; that for `O=C(c1cccnc1)N1CCN(c2ccc(-n3cccc3)nn2)CC1`, -9.73%; that for `Cc1ccc(CN(C)C(C(=O)O)c2ccc3c(c2)OCO3)o1` (stereo unspecified), 6.35%. As for `Cc1nccn1-c1cc(CNC(=O)C2CCCO2)ccn1` (stereo unspecified), the cytotoxicity at 10 µM is -7.81%. `CN(Cc1nc(Cc2cccc(C(F)(F)F)c2)no1)CC1CCCCO1` (stereo unspecified): the cytotoxicity at 10 µM came out at 3.64%.

On to `Cc1nonc1CN(C)Cc1c[nH]nc1-c1ccc(F)cc1F`, for which the cytotoxicity at 10 µM is 11.9%. In the case of `Cc1ccc(C(CNCc2ncc[nH]2)N2CCOCC2)s1` (stereo unspecified), the cytotoxicity at 10 µM was determined as 12%.

On to `CC(C)NC(=O)CN(C1CC1)C(C)C1CC1` (stereo unspecified), for which the cytotoxicity at 10 µM is -1.6%. As for `O=C(c1ccno1)N1CCc2ncnc(-c3ccncc3)c2CC1`, the cytotoxicity at 10 µM came to 6.59%. Regarding `O=C(CCN1CCc2ccccc21)N1C[C@@H](O)[C@H](N2CCOCC2)C1`, the cytotoxicity at 10 µM came out at 1.23%. Consider `CCc1ccc(C(=O)Nc2cc(N3CCNC3=O)ccc2Cl)o1`, for which the cytotoxicity at 10 µM is 6.03%. `CCO[C@H]1COC[C@@H]1NC(=O)c1c[nH]nc1C1CCCCC1`: the cytotoxicity at 10 µM was -3.13%.

Take `CC(=O)N[C@@H](CC(C)C)C(=O)N1CCC(n2cc(CC(C)C)nn2)CC1`: the cytotoxicity at 10 µM is -10.8%. Under `N#CC1C(=O)Nc2c(cnn2C2CCCC2)C12CCCC2` (stereo unspecified) stands -7.54%; under `Cc1cc(CN2CC[C@H]3C[C@H](C(=O)Nc4cccnc4C)O[C@@H]3C2)no1`, -67%. Regarding `Cc1cnc(NC(=O)c2csc(NC3CCCC3)n2)s1`, the cytotoxicity at 10 µM turned out to be 45.8%. Under `Cc1nc(NCc2cccc(F)c2)cc(C2CCNCC2)n1` stands 2.79%; under `COc1ccc(C2(C(=O)N3CC[C@@]4(O)CCNC[C@H]4C3)CCCC2)cc1`, 6.03%; under `N#Cc1ccccc1N1CCCN(C(=O)CCc2cccs2)CC1`, -1.27%. Take `CCc1nc(CN(C(C)=O)C2CCN(CCc3ccccc3)C2)no1` (stereo unspecified): the cytotoxicity at 10 µM is -2.18%. Under `COc1cccc(CNc2ccc(F)c(Cl)c2)c1O` stands 4.56%.

Take `CN1CC2(CCCN(Cc3ccccc3OCC(=O)O)C2)OC1=O` (stereo unspecified): the cytotoxicity at 10 µM is -6.64%. As for `Cc1ccc(CN2CCc3c(CN4CCCC4)n[nH]c3C2)s1`, the cytotoxicity at 10 µM was 4.41%.

As for `NC(=O)C1CCN(C(=O)c2ccn(-c3cccc(Cl)c3)n2)C1` (stereo unspecified), the cytotoxicity at 10 µM is -0.433%. As to `CN(Cc1cccc(C#N)c1)S(=O)(=O)N1CCOCC1`, the cytotoxicity at 10 µM is 6.95%. The result for `CCc1ccc(NC(=O)N2C[C@@H]3C[C@H](C(=O)N4CCCC4)[C@H](C2)O3)cc1` reads -6.71%. The result for `Cc1nc(CN2CCCC(N(C)Cc3nc(CC(C)C)no3)C2)no1` (stereo unspecified) reads 5.35%; that for `COc1cc(C)c(CNC(C)c2nc(C)cs2)cc1OC` (stereo unspecified), 2.58%; that for `CCN1CCN(CCCNC(=O)NC(C)c2nncn2C)CC1` (stereo unspecified), -12.8%.

Take `COCCCN1CCCCC12CC(=O)N(Cc1ccccn1)C2` (stereo unspecified): the cytotoxicity at 10 µM turned out to be 1.95%.

The values are drawn from ChEMBL document CHEMBL4513216, “Probing the Open Global Health Chemical Diversity Library for Multistage-Active Starting Points for Next-Generation Antimalarials” (ACS Infect Dis, 2020).
